2 compounds from ChEMBL document CHEMBL1949570, “Quinoline- and isoquinoline-sulfonamide derivatives of LCAP as potent CNS multi-receptor-5-HT1A/5-HT2A/5-HT7 and D2/D3/D4-agents: the synthesis and pharmacological evaluation” (Bioorg Med Chem, 2012) can be followed below.

The source made the active and inactive calls. The calls are words filed in the database; no cut-off is given here.

The target in test [1] is T1, 5-hydroxytryptamine receptor 1A (Rattus norvegicus, UniProt P19327).
T1 sequence (P19327 whole entry): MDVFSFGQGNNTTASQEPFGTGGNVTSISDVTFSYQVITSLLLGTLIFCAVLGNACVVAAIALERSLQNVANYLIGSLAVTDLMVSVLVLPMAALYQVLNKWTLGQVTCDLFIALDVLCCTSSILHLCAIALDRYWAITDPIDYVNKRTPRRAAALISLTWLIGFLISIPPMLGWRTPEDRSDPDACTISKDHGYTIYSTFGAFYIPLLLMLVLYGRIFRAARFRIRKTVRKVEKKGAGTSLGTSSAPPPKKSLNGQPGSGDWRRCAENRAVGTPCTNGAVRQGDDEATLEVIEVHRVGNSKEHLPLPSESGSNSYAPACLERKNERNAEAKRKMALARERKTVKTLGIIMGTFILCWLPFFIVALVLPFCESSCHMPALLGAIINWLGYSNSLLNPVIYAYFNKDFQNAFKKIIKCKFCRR
Briefly: Displacement of [3H]8-OH-DPAT from rat hippocampus 5-HT1A receptor by liquid scintillation counter. The class given is tissue-based. The procedure, abridged:
(§1)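 Competition binding. 5-HT1A: rat hippocampus, [3H]-8-OH-DPAT. 5-HT2A: rat cortex, [3H]-ketanserin. D2: rat striatum, [3H]-spiperone. 5-HT6: human receptor stably in HEK293, [3H]-LSD. 5-HT7: human receptor stably in HEK293, [3H]-5-CT. Vacuum filtration on GF/B filters, ice-cold washes, scintillation counting.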
(In general: In a radioligand displacement assay an active substance lowers the binding of a labelled ligand.)

Test [2] has as its target T2, D(4) dopamine receptor (Homo sapiens) (UniProt P21917).
T2 sequence (whole entry): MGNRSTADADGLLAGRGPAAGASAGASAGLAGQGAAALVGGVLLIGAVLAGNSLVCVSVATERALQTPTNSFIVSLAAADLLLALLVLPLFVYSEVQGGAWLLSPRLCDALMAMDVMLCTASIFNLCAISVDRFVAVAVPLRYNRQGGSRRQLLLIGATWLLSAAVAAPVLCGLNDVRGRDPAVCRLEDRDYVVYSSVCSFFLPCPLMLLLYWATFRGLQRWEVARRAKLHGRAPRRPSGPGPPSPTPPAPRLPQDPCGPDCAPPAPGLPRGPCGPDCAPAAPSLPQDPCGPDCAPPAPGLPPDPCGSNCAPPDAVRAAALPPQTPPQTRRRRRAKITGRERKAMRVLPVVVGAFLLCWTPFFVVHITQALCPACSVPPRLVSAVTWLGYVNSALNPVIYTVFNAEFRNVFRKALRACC
As to the kind of experiment: Displacement of [3H]-methylspiperone from human cloned dopamine D4 receptor expressed in HEK293 cells at 10 '-6 M by liquid scintillation counter. The class given is cell-based.

The target of test [3] is 5-hydroxytryptamine receptor 6 (Homo sapiens, UniProt P50406). Briefly: Displacement of [3H]-LSD from human full length cloned 5HT6 receptor expressed in human HEK293 cells by liquid scintillation counter. Type of test: cell-based. The method, boiled down:
as §1

For test [4], the target named is T2, D(4) dopamine receptor (Homo sapiens). Briefly: Displacement of [3H]-methylspiperone from human cloned dopamine D4 receptor expressed in HEK293 cells at 10 '-7 M by liquid scintillation counter. The class given is cell-based.
The subject of test [5] is Mus musculus. As to the kind of experiment: Antipsychotic activity in CD1 mouse assessed as reduction in spontaneous locomotor activity measuring number of crossings at 10 to 30 mg/kg every 5 mins for 1 hr. The class given is functional, organism-based. The method, boiled down:
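Male CD-1 mice; compound or reference ip 30 min before test plus vehicle. After 30 min habituation in individual cages, crossings counted over 1 h, recorded every 5 min; mean ± SEM; one-way ANOVA, Bonferroni.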

In test [6] the target is D(3) dopamine receptor (Homo sapiens) (UniProt P35462). As to the kind of experiment: Displacement of [3H]-methylspiperone from human cloned dopamine D3 receptor expressed in HEK293 cells at 10 '-6 M by liquid scintillation counter. The class given is cell-based.
In test [7] the test system is Rattus norvegicus. As to the kind of experiment: Anxiolytic activity in Wistar rat assessed as increase in Y ambulations at 2.5 mg/kg for 5 mins by general locomotor activity test. Type of test: functional, organism-based. Further details: dose 2.5 mg/kg.
The subject of test [8] is Rattus norvegicus. As to the kind of experiment: Anxiolytic activity in Wistar rat assessed as increase in open arm entries at 10 mg/kg after 5 mins by plus-maze test (reference value: 23.1 +/- […]). Type of test: functional.
For test [9], the target named is D(3) dopamine receptor (Homo sapiens) (UniProt P35462). As to the kind of experiment: Displacement of [3H]-methylspiperone from human cloned dopamine D3 receptor expressed in HEK293 cells at 10 '-7 M by liquid scintillation counter. The class given is cell-based.
Test [10] is described as follows: Selectivity ratio of compound Ki for rat hippocampus 5-HT1A receptor to human 5HT7 receptor. Type of test: tissue-based. The method, boiled down:
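Ratio of Ki values from competition binding: rat hippocampus 5-HT1A with [3H]-8-OH-DPAT versus human 5-HT7 in HEK293 with [3H]-5-CT; Ki by Cheng–Prusoff from 7–9 concentrations in triplicate.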

For test [11], the system named is Mus musculus. As to the kind of experiment: Antidepressant activity in Swiss albino mouse assessed as reduction in immobility time at 20 mg/kg measured for 4 mins by forced swim test. The class given is functional. The method, boiled down: (§2)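 Porsolt forced swim in male Swiss albino mice. Drugs ip (10 ml/kg; 1% Tween 80 suspension, imipramine in water) 30 min before. Cylinder 25 cm high, 10 cm diameter, 6 cm water at 23–25 °C, 6 min session; immobility scored over final 4 min. 5–10 mice/dose; one-way ANOVA with Bonferroni.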

In test [12] the target is 5-hydroxytryptamine receptor 2A (Rattus norvegicus, UniProt P14842). As to the kind of experiment: Displacement of [3H]Ketanserin from rat cortex 5-HT2A receptor by liquid scintillation counter. The procedure, abridged: as §1
Test [13] has as its system Mus musculus. As to the kind of experiment: […] activity in ip dosed Swiss albino mouse assessed as inhibition of DOI-induced head twitches administered 20 mins before DOI challenge measured for 20 mins. To be noted: for ED50: read-out: ID50 (the source's name). Type of test: functional.
The subject of test [14] is Rattus norvegicus. As to the kind of experiment: Anxiolytic activity in Wistar rat assessed as increase in total distance at 2.5 mg/kg for 5 mins by general locomotor activity test. Type of test: functional, organism-based. Further details: dose 2.5 mg/kg.
The subject of test [15] is Rattus norvegicus. As to the kind of experiment: Anxiolytic activity in Wistar rat assessed as increase in time spent in open arms at 2.5 mg/kg after 5 mins by plus-maze test (reference value: 7.9 +/- 1.4 %). The class given is functional.
Test [16] deals with Mus musculus. As to the kind of experiment: […] activity in Swiss albino mouse assessed as inhibition of apomorphine-induced climbing behavior administered 10 mins before apomorphine challenge measured for 2 mins. Type of test: functional. The method, boiled down:
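Male Swiss albino mice; compounds ip in 1% Tween 80 suspension, 10 min before apomorphine 3 mg/kg. Climbing time (2–4 paws on bar wall) recorded for 2 min starting 20 min after apomorphine.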

Test [17] deals with Mus musculus. Briefly: Antidepressant activity in Swiss albino mouse assessed as reduction in immobility time at 10 mg/kg measured for 4 mins by forced swim test. Type of test: functional. The procedure, abridged:
as §2

In test [18] the test system is Rattus norvegicus. As to the kind of experiment: Anxiolytic activity in Wistar rat assessed as increase in time spent in open arms at 5 mg/kg after 5 mins by plus-maze test (reference value: 7.9 +/- 1.4 %). Type of test: functional.
In test [19] the target is T3, 5-hydroxytryptamine receptor 7 (Homo sapiens, UniProt P34969). As to the kind of experiment: Displacement of [3H]5-CT form human cloned 5HT7 receptor expressed in human HEK293 cells by liquid scintillation counter. The class given is cell-based. The procedure, abridged:
as §1

For test [20], the system named is Rattus norvegicus. Briefly: Anxiolytic activity in Wistar rat assessed as increase in time spent in open arms at 10 mg/kg after 5 mins by plus-maze test (reference value: 7.9 +/- 1.4 %). Type of test: functional.
Test [21] addresses T3, 5-hydroxytryptamine receptor 7. Briefly: Antagonist activity at human cloned 5HT7 receptor expressed in human CHO cells assessed as adenylate cyclase activity by cAMP accumulation assay. The class given is functional, cell-based. The procedure, abridged: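 CHO cells stably expressing human 5-HT7 receptor; intracellular cAMP (adenylate cyclase) measured, expressed as % of maximal effect of 300 nM serotonin. Compounds tested at 5 concentrations spanning 10^-4–10^-9 in antagonist mode. KB from IC50 by modified Cheng–Prusoff, KB = IC50/(1+A/EC50A), A = reference agonist concentration.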
For orientation: Changes in cAMP serve as a functional read-out for many G protein-coupled receptors.

The subject of test [22] is Rattus norvegicus. As to the kind of experiment: Anxiolytic activity in Wistar rat assessed as increase in open arm entries at 2.5 mg/kg after 5 mins by plus-maze test (reference value: 23.1 +/- […]). Type of test: functional.
Test [23] has as its system Rattus norvegicus. As to the kind of experiment: Anxiolytic activity in Wistar rat assessed as increase in open arm entries at 5 mg/kg after 5 mins by plus-maze test (reference value: 23.1 +/- […]). The class given is functional.
Test [24] has as its system Mus musculus. As to the kind of experiment: Antipsychotic activity in CD1 mouse assessed as inhibition of MK-801-induced hyperactivity measuring number of crossings at 5 to 30 mg/kg measured every 5 mins for 1 hr. The class given is functional, organism-based. The procedure, abridged: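 Male CD-1 mice; test compound ip 30 min before, MK-801 0.2 mg/kg (in water) ip 15 min before testing. After 30 min habituation, crossings counted for 60 min, recorded every 5 min. 5–10 mice/group; mean ± SEM; one-way ANOVA, Bonferroni versus vehicle + MK-801.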

In another test the target is D(2) dopamine receptor (Rattus norvegicus, UniProt P61169). Briefly: Displacement of [3H]-spiperone from rat striatum dopamine D2 receptor by liquid scintillation counter. The method, boiled down:
as §1

Test [25] concerns Mus musculus. As to the kind of experiment: Antidepressant activity in mouse assessed as spontaneous locomotor activity 5 to 20 mg/kg. Type of test: functional, organism-based. The method, boiled down:
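Swiss albino mice given the forced swim doses ip 30 min before; placed individually in cages and channel crossings counted from 2 to 6 min with a multichannel activity monitor, matching the swim test observation period.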

Test [26] deals with Mus musculus. As to the kind of experiment: Antidepressant activity in Swiss albino mouse assessed as reduction in immobility time at 5 to 20 mg/kg measured for 4 mins by forced swim test. The class given is functional. Further details: scale not given: the % may be the effect or the level left. To be noted: dose mg/kg 5-20. The procedure, abridged: as §2

T3 sequence (P34969 whole entry): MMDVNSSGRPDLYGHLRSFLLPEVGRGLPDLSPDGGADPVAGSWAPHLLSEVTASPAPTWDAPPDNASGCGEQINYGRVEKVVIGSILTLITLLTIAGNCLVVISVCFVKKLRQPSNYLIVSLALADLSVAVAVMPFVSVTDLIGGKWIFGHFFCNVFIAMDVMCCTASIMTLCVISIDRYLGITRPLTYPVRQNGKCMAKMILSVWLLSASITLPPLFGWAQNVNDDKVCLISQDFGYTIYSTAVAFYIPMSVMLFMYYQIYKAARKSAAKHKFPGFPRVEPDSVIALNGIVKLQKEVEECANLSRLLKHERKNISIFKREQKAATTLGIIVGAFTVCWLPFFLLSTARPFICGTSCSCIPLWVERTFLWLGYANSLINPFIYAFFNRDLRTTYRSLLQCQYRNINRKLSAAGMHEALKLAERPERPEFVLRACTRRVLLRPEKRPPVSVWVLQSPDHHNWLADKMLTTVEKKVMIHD
D(3) dopamine receptor (Homo sapiens), sequence (P35462 whole entry): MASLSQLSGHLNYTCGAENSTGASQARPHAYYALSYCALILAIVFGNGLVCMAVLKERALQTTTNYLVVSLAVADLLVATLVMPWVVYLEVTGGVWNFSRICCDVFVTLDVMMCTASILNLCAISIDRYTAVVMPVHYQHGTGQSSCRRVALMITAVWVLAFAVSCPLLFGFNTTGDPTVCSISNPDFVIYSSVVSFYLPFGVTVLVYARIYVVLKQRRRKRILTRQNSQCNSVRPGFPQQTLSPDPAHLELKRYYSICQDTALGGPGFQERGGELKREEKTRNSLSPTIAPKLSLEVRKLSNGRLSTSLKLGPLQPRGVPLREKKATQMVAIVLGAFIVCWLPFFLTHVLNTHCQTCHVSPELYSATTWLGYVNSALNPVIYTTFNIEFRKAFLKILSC
5-hydroxytryptamine receptor 2A, sequence (P14842 whole entry): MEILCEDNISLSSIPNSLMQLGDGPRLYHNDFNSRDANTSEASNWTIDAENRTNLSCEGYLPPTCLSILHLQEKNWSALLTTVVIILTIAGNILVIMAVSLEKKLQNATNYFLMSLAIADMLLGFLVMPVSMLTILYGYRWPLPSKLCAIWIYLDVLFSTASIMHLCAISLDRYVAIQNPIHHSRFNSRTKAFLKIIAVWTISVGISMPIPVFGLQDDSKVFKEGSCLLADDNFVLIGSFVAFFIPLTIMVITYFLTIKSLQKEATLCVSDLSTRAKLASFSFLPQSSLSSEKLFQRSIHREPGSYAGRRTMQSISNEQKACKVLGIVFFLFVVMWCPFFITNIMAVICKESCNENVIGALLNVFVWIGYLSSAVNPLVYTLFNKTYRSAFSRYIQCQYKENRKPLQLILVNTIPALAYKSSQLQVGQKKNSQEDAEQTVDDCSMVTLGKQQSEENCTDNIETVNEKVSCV
5-hydroxytryptamine receptor 6, sequence (P50406 whole entry): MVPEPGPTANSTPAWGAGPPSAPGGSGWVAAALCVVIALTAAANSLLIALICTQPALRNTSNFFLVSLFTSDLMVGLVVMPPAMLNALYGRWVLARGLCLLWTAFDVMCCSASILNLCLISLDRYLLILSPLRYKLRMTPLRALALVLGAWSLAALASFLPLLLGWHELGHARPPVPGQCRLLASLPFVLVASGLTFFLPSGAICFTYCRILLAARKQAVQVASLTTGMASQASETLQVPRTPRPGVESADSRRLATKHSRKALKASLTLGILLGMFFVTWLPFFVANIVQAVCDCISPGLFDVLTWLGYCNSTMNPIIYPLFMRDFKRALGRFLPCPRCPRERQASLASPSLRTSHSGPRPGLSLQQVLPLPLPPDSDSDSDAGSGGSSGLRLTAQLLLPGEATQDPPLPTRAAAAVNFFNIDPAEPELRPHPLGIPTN
D(2) dopamine receptor, sequence (P61169 whole entry): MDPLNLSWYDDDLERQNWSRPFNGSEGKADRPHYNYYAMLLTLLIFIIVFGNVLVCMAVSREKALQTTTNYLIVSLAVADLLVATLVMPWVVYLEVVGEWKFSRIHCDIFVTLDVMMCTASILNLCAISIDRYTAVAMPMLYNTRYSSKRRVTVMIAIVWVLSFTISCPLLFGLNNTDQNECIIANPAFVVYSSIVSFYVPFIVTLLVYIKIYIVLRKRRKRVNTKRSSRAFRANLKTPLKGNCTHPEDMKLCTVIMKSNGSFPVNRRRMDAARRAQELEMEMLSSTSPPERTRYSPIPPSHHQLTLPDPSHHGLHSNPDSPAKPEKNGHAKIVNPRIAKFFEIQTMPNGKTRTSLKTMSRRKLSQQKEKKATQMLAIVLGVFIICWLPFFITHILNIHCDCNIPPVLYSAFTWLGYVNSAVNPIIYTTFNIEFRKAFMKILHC

For orientation: Ki means a measure of affinity in units of concentration, obtained from inhibition or displacement. One may read the inhibition as the relative decrease from the control value, in per cent. Broadly, the Kb is the affinity of an antagonist, worked out from how it opposes an agonist. Regarding `Cl.O=S(=O)(c1cncc2ccccc12)N1CCC(CCN2CCN(c3ccc(Cl)cc3)CC2)CC1`, the Ki in test [1] was determined as 3210 nM; in test [3], 16700 nM; in test [12], 59 nM; in test [19], 47 nM; on D(2) dopamine receptor it was 60 nM. Besides, the inhibition in test [2] was 98%; in test [4] it was 70%; in test [6], 93%; in test [9], 67%; in the test on Mus musculus [13] it was “Dose-dependent effect”; with Mus musculus [16] it was “Dose-dependent effect”. Also, the result in the test on Mus musculus [5] was inactive. The result with Rattus norvegicus [7], with Mus musculus [11], in the test with Rattus norvegicus [14] and in the test on Mus musculus [17] was Active. The Activity with Rattus norvegicus [8] amounted to 40.3%; in the test with Rattus norvegicus [15], 25%; in the test on Rattus norvegicus [18], 19.4%; in the test on Rattus norvegicus [20], 29.3%; with Rattus norvegicus [22] it was 36.4%; in the test with Rattus norvegicus [23], 32.9%. For the same compound, the Ratio Ki in test [10] stood at 68. Besides, the ED50 in the test with Mus musculus [13] amounted to 20.3 mg/kg; with Mus musculus [16] (read-out: ID50 (the source's name)), 25.5 mg/kg. Further, in test [21], the Kb worked out at 90 nM. Further, the inhibition entry in the test with Mus musculus [24] is “Active”.

On to `Cl.O=S(=O)(NCCCCN1CCN(c2cccc(Cl)c2)CC1)c1cnc2ccc(Cl)cc2c1`, for which the inhibition constant Ki in test [1] was determined as 208 nM; in test [3], 155 nM; in test [12], 56 nM; in [19], 88 nM. In the test on Mus musculus [25], the result was inactive. In addition, the Activity in the test with Mus musculus [26] worked out at 44%. The inhibition result with Mus musculus [13] was “Dose-dependent effect”. For the same compound, the ED50 with Mus musculus [13] stood at 4.75 mg/kg.
